# Test results reported in ChEMBL document CHEMBL1155735, “Isolation and bioactivities of constitutents of the roots of Garcinia atroviridis” (J Nat Prod, 2001).
# The source made the active and inactive calls. The calls are words filed in the database; no cut-off is given here.
# Tests used:
# [1] = tested on: Candida albicans; assay: […] activity against Candida albicans at 10 ug/disk by disk diffusion method; type: functional, organism-based
# [2] = tested on: HeLa; assay: Cytotoxicity against human HeLa cells after 72 hrs by MTT assay; type: functional, cell-based
# Summary of the method: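 Human cervical carcinoma HeLa cells were exposed for 72 h and viability read by MTT. IC50 values were reported in µg/mL, with doxorubicin and colchicine run as reference standards. Method followed an earlier report.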
# [3] = tested on: Aspergillus ochraceus; assay: Antifungal activity against Aspergillus ochraceus at 10 ug/disk by disk diffusion method; type: functional, organism-based
# [4] = tested on: Staphylococcus aureus; assay: Antibacterial activity against Staphylococcus aureus at 10 ug/disk by disk diffusion method; type: functional; settings: read-out: DIZ
# Summary of the method: (§1)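 Disk diffusion, with test compound applied at 10 µg per disk. Streptomycin sulfate served as the reference antibacterial. Procedure followed an earlier report.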
# [5] = tested on: Escherichia coli; assay: Antibacterial activity against Escherichia coli at 10 ug/disk by disk diffusion method; type: functional; summary of the method: as §1
# [6] = tested on: Bacillus cereus; assay: Antibacterial activity against Bacillus cereus at 10 ug/disk by disk diffusion method; type: functional; settings: read-out: DIZ; summary of the method: as §1
Compound,Activity [1],IC50 [2] [µg/mL],Activity [3],zone of inhibition at 10 µg/disc [4] [mm],diameter of the inhibition zone (DIZ) [5],zone of inhibition at 10 µg/disc [6] [mm],zone of inhibition at 10 µg/disc ([5]; read-out: DIZ) [mm]
COC(=O)c1c(O)cc(O)cc1OC1=C(OC)C(=O)C(CC=C(C)C)=C(CC=C(C)C)C1=O [ATROVIRINONE],inactive,15,inactive,6.5,inactive,6.5,
COc1c(O)c(CC=C(C)C)c(CC=C(C)C)c2c1Oc1cc(O)cc(O)c1C(=O)O2 [ATROVIRISIDONE],inactive,> 30,inactive,8,inactive,7.5,
COc1cc2c(c(OC)c1OC)-c1ccc(OC)c(=O)cc1[C@@H](NC(C)=O)CC2 [COLCHICINE],,21,,,,,
COc1cccc2c1C(=O)c1c(O)c3c(c(O)c1C2=O)C[C@@](O)(C(=O)CO)C[C@@H]3O[C@H]1C[C@H](N)[C@H](O)[C@H](C)O1 [DOXORUBICIN],,11,,,,,
CN[C@@H]1[C@H](O[C@H]2[C@H](O[C@H]3[C@H](O)[C@@H](O)[C@H](N=C(N)N)[C@@H](O)[C@@H]3N=C(N)N)O[C@@H](C)[C@]2(O)C=O)O[C@@H](CO)[C@H](O)[C@H]1O [STREPTOMYCIN],,,,13.5,,21,12.5
